Data reported in PMC6982609 (Nature chemical biology, 2019).

Tests used:
EZH2 = conditions: read-out: IC50 for EZH2; cited from earlier work
TNBC cells = assay: Growth inhibition of TNBC cells by EZH2 inhibitors; format: cell-based
MDA-MB-468 cells = assay: Live-cell imaging proliferation/cell death assay with ER-stress inducer; format: cell-based
Method in brief: (§1)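 Cells (1 to 3 × 10^3 per well) were seeded in 96-well plates in duplicate and dosed at the indicated concentrations. Plates were imaged in an IncuCyte live-cell system inside a 37 °C, 5% CO2 incubator. Confluence was derived from phase-contrast images. For cell death, medium contained 1.5 μM DRAQ7, and red-fluorescent dead-cell counts were recorded by automated fluorescence microscopy.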

MDA-MB-231 cells = assay: as above; format: cell-based
Method in brief: as §1

## CCCc1cc(C)[nH]c(=O)c1CNC(=O)c1cc(-c2ccc(N3CCN(C(=O)CCOCCOCCOCCOCCOCCOCCOCCOCCOCCOCCOCCOCCNC(=O)CCCC[C@@H]4SC[C@@H]5NC(=O)N[C@@H]54)CC3)nc2)cc2c1cnn2C(C)C [UNC2399]
EZH2
  IC50: 17 nM

## CC[C@H](C)n1cc(C)c2c(C(=O)NCc3c(C)cc(C)[nH]c3=O)cc(-c3ccc(N4CCNCC4)nc3)cc21 [GSK126]
TNBC cells
  growth inhibition and apoptosis induction in TNBC cells: failed to inhibit growth

## COc1cc(C)[nH]c(=O)c1CNC(=O)c1c(C)n([C@H](C)C2CCN(CC(F)(F)F)CC2)c2ccccc12 [CPI-1205, (R)-N-((4-methoxy-6-methyl-2-oxo-1,2-dihydropyridin-3-yl)methyl)-2-methyl-1-(1-(1-(2,2,2-trifluoroethyl)piperidin-4-yl)ethyl)-1H-indole-3-carboxamide]
TNBC cells
  growth inhibition and apoptosis induction in TNBC cells: failed to inhibit growth

## tunicamycin
MDA-MB-468 cells
  induction of cell death: effectively induced cell death
MDA-MB-231 cells
  induction of cell death: not in MDA-MB-231 cells
